Data from ChEMBL document CHEMBL4007453, “Identification of Non-Nucleoside Inhibitors of the Respiratory Syncytial Virus Polymerase Complex” (J Med Chem, 2017).
Converted amounts (≈) assume the structure as drawn. “And” between values parts separate entries of the source, which are not always exact repeats. Equal entries are not always repeated.

Columns and labels:
Liver [1] = assay: Half life in mouse liver microsomes at 1 uM by LC-MS analysis; type: ADME, microsome
Procedure, shortened: (§1)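 Test article at 1 µM final was incubated in triplicate at 37°C with shaking (150 rpm) with mouse or human liver S9 or microsomes (0.5 mg total protein), with Phase I oxidation and Phase II glucuronidation cofactors. Cofactor-free and microsome-free controls were run, sampled only at 0 and 120 min. Other sampling was at 0, 15, 30, 60 and 120 min into organic internal standard solution.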

Liver [2] = assay: Half life in human liver microsomes at 1 uM by LC-MS analysis; type: ADME, microsome; procedure, shortened: as §1
BEAS-2B = assay: Cytotoxicity against human BEAS2B cells after 48 hrs by PrestoBlue staining based fluorescence assay; type: cell-based
Procedure, shortened: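 Uninfected BEAS-2B cells were exposed to compound for 48 h at 37°C. PrestoBlue was added and incubated 90 min at 37°C, then fluorescence was read (ex 560 nm, em 590 nm). Cytotoxic was defined as metabolic activity <70% of vehicle control. Highest concentration assessed for cytotoxicity was 90 µM, and CC50 came from four-parameter variable slope regression.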

[3] = Selectivity index, ratio of CC50 for human BEAS2B cells to EC50 for inhibition of recombinant mkate-tagged-Respiratory syncytial virus-A2-L19F RNA-dependent RNA polymerase complex D489E mutant in human BEAS2B cells infected with Respiratory syncytial virus-A2-L19F; type: toxicity, cell-based; conditions: read-out: Ratio CC50/EC50
Procedure, shortened: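 SI is CC50/EC50 in BEAS-2B cells. EC50 came from reporter RSV dose-response, 3-fold dilutions, top 10 µM. […] Both values from four-parameter variable-slope regression.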

[4] = Inhibition of recombinant Respiratory syncytial virus-A2-L19F RNA-dependent RNA polymerase complex D489E mutant transfected with firefly luciferase gene at SMASh domain in human BEAS2B cells infected with Respiratory syncytial virus-A2-L19F assessed as reduction in viral replication measured after […] by bioluminescence assay; type: cell-based
Procedure, shortened: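 BEAS-2B cells (1.5×10^4/well) received 3-fold serial compound dilutions prepared in three repeats (top concentration 10 µM) and were infected with firefly-luciferase/SMASh reporter RSV-A2-L19F D489E (MOI 0.1). Luminescence was converted to % inhibition against four-replicate positive and negative controls per plate. EC50 came from four-parameter variable-slope regression.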

Liver [5] = assay: Half life in mouse liver S9 fraction at 1 uM by LC-MS analysis; type: ADME, tissue-based; conditions: s9, 1 µM; procedure, shortened: as §1
Plasma [6] = assay: Half life in mouse plasma at 1 uM by LC-MS analysis; type: ADME, cell-free
Plasma [7] = assay: Half life in human plasma at 1 uM by LC-MS analysis; type: ADME, cell-free
Liver [8] = assay: Half life in human liver S9 fraction at 1 uM by LC-MS analysis; type: ADME, tissue-based; conditions: s9, 1 µM; procedure, shortened: as §1
[9] = Aqueous solubility of the compound in phosphate buffered saline at pH 7.4 after 90 mins by laser nephelometric method; type: physicochemical
Procedure, shortened: (§2)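 Stocks of 30 mg/mL in DMSO were serially diluted in DMSO, then into buffer to final 300 down to 1.5 µg/mL at 1% final DMSO. Diluent was PBS for pH 7.4 and citrate buffer for pH 3 and 5. Plates stood 90 min at ambient temperature. Forward-scatter laser nephelometry gave the concentration at which precipitation began.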

[10] = Aqueous solubility of the compound in citrate buffer at pH 5 after 90 mins by laser nephelometric method; type: physicochemical; procedure, shortened: as §2
[11] = Aqueous solubility of the compound in citrate buffer at pH 3 after 90 mins by laser nephelometric method; type: physicochemical; procedure, shortened: as §2
Liver [12] = assay: Drug metabolism in mouse liver microsomes assessed as 5-(3-Methylfuran-2-carbonyl)-5,6,7,8-tetrahydro-4H-pyrazolo-[1,5-a][1,4]diazepine-2-carboxylic Acid formation at 1 uM by LC-MS analysis; type: ADME, microsome
Liver [13] = assay: Half life in mouse liver microsomes at 1 uM in presence of NADPH by LC-MS analysis; type: ADME, microsome; procedure, shortened: as §1
Liver [14] = assay: Half life in mouse liver microsomes at 1 uM in absence of NADPH by LC-MS analysis; type: ADME, microsome; procedure, shortened: as §1
[15] = system: Respiratory syncytial virus; assay: Inhibition of recombinant mkate-tagged-Respiratory syncytial virus-A2-L19F RNA-dependent RNA polymerase complex D489E mutant in human BEAS2B cells infected with Respiratory syncytial virus-A2-L19F assessed as reduction in RSV-N mRNA level measured after 20 hrs by RT-qPCR analysis; type: cell-based
Procedure, shortened: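 Cells infected with mKate recRSV-A2-L19F (MOI 3 particles/cell) and exposed to compound at 0.1–10 µM, or DMSO, at 37°C for 20 h. RT-qPCR of RSV N mRNA, with melt-curve check. ΔΔCT calculated against GAPDH and normalised to DMSO controls. Three independent experiments, each in duplicate; mean ± SD.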

[16] = system: Vesicular stomatitis virus; assay: Antiviral activity against Vesicular stomatitis virus assessed as reduction in viral replication measured after […] by bioluminescence assay; type: functional
[17] = Antiviral activity against influenza A virus (A/WSN/1933(H1N1)) infected in MDCK cells assessed as reduction in viral replication measured after […] by bioluminescence assay; type: functional, cell-based
[18] = Inhibition of recombinant mkate-tagged-Respiratory syncytial virus-A2-L19F RNA-dependent RNA polymerase D489E mutant in human BEAS2B cells infected with Respiratory syncytial virus-A2-L19F assessed as reduction in progeny release measured after 48 hrs postinfection by fluorescence assay based progeny virus yield-based dose-response assay; type: cell-based; conditions: BEAS-2B
Procedure, shortened: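 Cells in 12-well format infected with mKate-expressing recRSV-A2-L19F (MOI 0.05 particles/cell) in the presence of serial compound dilutions at 37°C. Cell-associated progeny harvested 48 h post-infection and released by one freeze/thaw cycle. Titres determined by TCID50 titration. Two repeats; EC50 derived by regression.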

[19] = system: Respiratory syncytial virus; assay: Inhibition of Respiratory syncytial virus-A2-L19F RNA-dependent RNA polymerase complex D489E mutant in human BEAS2B cells infected with Respiratory syncytial virus-A2-L19F by firefly luciferase reporter-based RSV minigenome assay; type: cell-based
[20] = human respiratory syncytial virus, A2-L19F, BEAS-2B, 40 min

Question: Which results are given for Cc1ccoc1C(=O)N1CCCn2nc(C(=O)Nc3ccc(F)cc3Cl)cc2C1?
Answer: t1/2 (Liver [1]): 4 min; t1/2 (Liver [2]): 3.6 h; CC50 (BEAS-2B): 30000 nM; selectivity ratio [3]: 500; EC50 [4, 20]: 60 nM

Question: What does the source list for Cc1ccoc1C(=O)N1CCCn2nc(C(=O)Nc3ccccc3F)cc2C1?
Answer: t1/2 (Liver [5]): 0.183 h; t1/2 (Plasma [6]): 2.4 h; t1/2 (Liver [2]): 5.3 h; t1/2 (Plasma [7]): > 24 h; t1/2 (Liver [8]): 7 h; CC50 (BEAS-2B): 1100 nM; selectivity ratio [3]: 22; solubility kinetic at 1.5 h [9]: 30 µg/mL (≈ 78.5 µM); solubility kinetic at 1.5 h [10]: 51 µg/mL (≈ 133 µM); solubility kinetic at 1.5 h [11]: 75 µg/mL (≈ 196 µM); EC50 [4, 20]: 50 nM

Question: For Cc1ccoc1C(=O)N1CCCn2nc(C(=O)Nc3ccccc3)cc2C1, which t1/2 (Liver [5]) is on record?
Answer: Its t1/2 is 0.25 h.

Question: What about the t1/2 (Liver [2]) of the same molecule?
Answer: The t1/2 was 4.7 h.

Question: What about the Drug metabolism (Liver [12]) of the same molecule?
Answer: The Drug metabolism was “Metabolite_Detected”.

Question: What about the t1/2 (Liver [13]) of the same molecule?
Answer: Its t1/2 is 0.25 h.

Question: What about the t1/2 (Liver [14]) of the same molecule?
Answer: The t1/2 was 0.25 h.

Question: And the inhibition [15]?
Answer: The inhibition was “Dose-dependent effect”.

Question: What about the CC50 (BEAS-2B) of the same molecule?
Answer: Its CC50 is 8300 nM.

Question: And the selectivity ratio [3]?
Answer: Its selectivity ratio is 40.

Question: And the solubility kinetic at 1.5 h [9]?
Answer: Its solubility kinetic at 1.5 h is 63 µg/mL (≈ 173 µM).

Question: And the solubility kinetic at 1.5 h [10]?
Answer: The solubility kinetic at 1.5 h was 75 µg/mL (≈ 206 µM).

Question: And the solubility kinetic at 1.5 h [11]?
Answer: Its solubility kinetic at 1.5 h is 74 µg/mL (≈ 203 µM).

Question: And the EC50 [4]?
Answer: The EC50 was 200 to 210 nM and 840 nM.

Question: What about the EC50 [16] of the same molecule?
Answer: Its EC50 is > 20000 nM.

Question: And the EC50 [17]?
Answer: Its EC50 is > 20000 nM.

Question: And the EC50 [18]?
Answer: The EC50 was 540 nM.

Question: And the inhibition [19]?
Answer: Its inhibition is “Dose-dependent effect”.
